Experimental findings from ChEMBL document CHEMBL1134978, “Novel 2,5-dideoxystreptamine derivatives targeting the ribosomal decoding site RNA” (Bioorg Med Chem Lett, 2002) are described below.

SMILES strings stand for the structures.

By IC50 is commonly meant the midpoint of a concentration-inhibition curve.

The assay deals with Nucleic Acid. Put plainly: In vitro inhibition of decoding site of bacterial rRNA (within the 30S ribosomal subunit) encoding luciferase reporter in transcription-translation assay. The assay is classed as functional, Bacteria. Put shortly: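 Coupled transcription–translation in bacterial S30 extract. Compounds were preincubated with the extract, then NTPs, amino acids and a plasmid encoding firefly luciferase were added, and plates were incubated 20 min at 25 °C. After chilling on ice, luciferin substrate was added for 15 min at room temperature and luminescence was read. Doses spanned 1 mM to 100 nM with six replicates per concentration. IC50 came from a variable-slope fit of light units vs log(c).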
In general terms: A reporter such as luciferase makes a cellular process visible.
In the case of `NC1CC(N)C(C(=O)N2CCNCC2)CC1O` (configuration not stated), the IC50 is over 1000 µM.

In turn, `NC1CC(N)C(C(=O)NCCCN2CCCC2=O)CC1O` (configuration not stated) came in with a half-maximal inhibitory concentration (IC50) of over 1000 µM.

`N#Cc1cccc(NC(=O)C2CC(O)C(N)CC2N)c1` (configuration not stated) displayed an IC50 of 450 µM.

`NC1CC(N)C(C(=O)NCCN2CCOCC2)CC1O` (configuration not stated) displayed an IC50 of over 1000 µM.

In turn, `NC(=O)C1CC(O)C(N)CC1N` (configuration not stated) returned an IC50 of over 1000 µM.

In the case of `NC1CC(N)C(C(=O)Nc2ccc(-c3cnco3)cc2)CC1O` (configuration not stated), the IC50 worked out at 59 µM.

The molecule `N[C@@H]1C[C@H](N)[C@@H](O)[C@H](O)[C@H]1O` had a concentration for half-maximal inhibition (IC50) of over 1000 µM.

Consider `NC1CC(N)C(C(=O)N2CCC3(CC2)OCCO3)CC1O` (configuration not stated), for which the concentration for half-maximal inhibition (IC50) was over 1000 µM.

For the molecule `NC1CC(N)C(C(=O)Nc2ccc(-n3ccnc3)cc2)CC1O` (configuration not stated), it took 290 µM to reach half-maximal inhibition (IC50).

`NC(=O)[C@H]1CCCN1C(=O)C1CC(O)C(N)CC1N` (some centres not stated): the IC50 was over 1000 µM.

Consider `NC1CC(N)C(C(=O)N2CCN(C3=NCCCN3)CC2)CC1O` (configuration not stated), for which the IC50 is over 1000 µM.

Turning to `NC1CC(N)C(OC2OC(CO)C(O)C(O)C2N)C(O)C1O` (configuration not stated), inhibition was half-maximal at 3.9 µM (IC50).
